Assay type in all cases: functional
The test system of assay [1] is Staphylococcus aureus. As to the kind of experiment: Antimicrobial activity against methicillin-resistant Staphylococcus aureus embedded in MRD biofilm model at 3 mg/ml after 15 mins. In a few lines:
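MRSA clinical isolates from catheter-related bacteremia. Infusate of 2 × 10^5 CFU/ml in 5% dextrose water pumped through a modified Robbins device at 60 ml/h for 8 h at 37°C, then 10 h further incubation and a 2 h saline flush. Catheter segments soaked in drug in Mueller-Hinton broth for 15 min at 37°C, scrape-sonicated in TSB, plated on blood agar overnight. Mean CFU/ml, capped at 500.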

In assay [2] the test system is Staphylococcus aureus. As to the kind of experiment: Antimicrobial activity against methicillin-resistant Staphylococcus aureus embedded in MRD biofilm model at 3 mg/ml after 15 mins in drug assessed as 24 hr regrowth. In a few lines: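 MRSA biofilm grown on catheter segments in a modified Robbins device: 5% dextrose infusate at 2 × 10^5 CFU/ml, 60 ml/h for 8 h at 37°C, then 10 h incubation and a saline flush. Segments exposed to drug in broth for 15 min at 37°C, then reincubated 24 h at 37°C in Mueller-Hinton broth, scrape-sonicated and plated on blood agar. Mean CFU/ml, capped at 500.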

Assay [3] relates to Candida parapsilosis. As to the kind of experiment: Antimicrobial activity against Candida parapsilosis embedded in MRD biofilm at 3 mg/ml after 15 mins. In outline: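 MRD catheter segments colonized by infusing C. parapsilosis-infected 5% dextrose (2 × 10^2 CFU/ml) at 60 ml/h for 8 h at 37°C, then incubated 10 h more and flushed with saline 2 h. Segments soaked 15 min at 37°C in drug in Mueller-Hinton broth (MHB alone as control). Then scrape-sonicated 5 min in Trypticase soy broth and plated on blood agar overnight. Mean CFU/ml ± SD reported, capped at 500.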

Assay [4] has as its system Candida parapsilosis. Kind of assay: Antimicrobial activity against Candida parapsilosis embedded in MRD biofilm at 3 mg/ml after 15 mins in drug assessed as 24 hr regrowth. In outline: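 MRD C. parapsilosis-colonized segments were soaked 15 min at 37°C in drug in broth. A second set was reincubated 24 h at 37°C in Mueller-Hinton broth, scrape-sonicated and plated on sheep blood agar overnight. Regrowth is given as mean CFU/ml ± SD, capped at 500.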

Assay [5] concerns Staphylococcus aureus. Kind of assay: Antimicrobial activity against methicillin-resistant Staphylococcus aureus in silicone disk biofilm at 3 mg/ml after 60 mins. In outline: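 Silicone disks preconditioned in human plasma for 24 h at 37°C with shaking, then shaken 24 h at 37°C with MRSA at 5.5 × 10^5 cells/ml in MHB. Disks washed 30 min in 0.9% saline, exposed to drug for 1 h at 37°C, sonicated 5 min in saline, vortexed and plated on blood agar overnight. 5–10 replicates. Mean CFU/ml, capped at 5,000.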

Assay [6] relates to Staphylococcus aureus. As to the kind of experiment: Antimicrobial activity against methicillin-resistant Staphylococcus aureus in silicone disk biofilm at 3 mg/ml after 60 mins in drug assessed as 24 hr regrowth. In outline:
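MRSA biofilm on plasma-coated silicone disks (inoculum 5.5 × 10^5 cells/ml in MHB, 24 h, 37°C, shaking), saline-washed, then exposed to drug for 1 h at 37°C. Disks washed in saline, incubated overnight at 37°C in Trypticase soy broth, sonicated 5 min in that broth and plated on blood agar. 5–10 replicates. Mean CFU/ml, capped at 5,000.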

In assay [7] the test system is Candida parapsilosis. As to the kind of experiment: Antimicrobial activity against Candida parapsilosis in silicone disk biofilm at 3 mg/ml after 60 mins. In outline: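 Silicone disks were preconditioned in human plasma for 24 h at 37°C with shaking. They were then colonized 24 h with C. parapsilosis at 5.5 × 10^5 cells/ml in MHB and washed 30 min in saline. Disks were exposed 1 h at 37°C to drug or MHB, sonicated 5 min in saline, vortexed and plated on blood agar. 5–10 replicates; mean CFU/ml ± SD, capped at 5,000.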

Assay [8] has as its system Candida parapsilosis. As to the kind of experiment: Antimicrobial activity against Candida parapsilosis in silicone disk biofilm at 3 mg/ml after 60 mins in drug assessed as 24 hr regrowth. In a few lines:
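C. parapsilosis biofilm on plasma-coated silicone disks was exposed 1 h at 37°C to drug, then saline-washed and incubated overnight at 37°C in Trypticase soy broth. Disks were then sonicated 5 min in that broth and plated on sheep blood agar. 5–10 replicates; regrowth is given as mean CFU/ml ± SD, capped at 5,000.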

As to `CN(C)c1ccc(O)c2c1C[C@H]1C[C@H]3[C@H](N(C)C)C(O)=C(C(N)=O)C(=O)[C@@]3(O)C(O)=C1C2=O` [MINOCYCLINE], the CFU/ml in the assay with Staphylococcus aureus [1] is recorded as 324; in the assay on Staphylococcus aureus [2], 308; in the assay on Candida parapsilosis [3], 138; with Candida parapsilosis [4] it was 500; in the assay with Staphylococcus aureus [5], 5000; in the assay with Staphylococcus aureus [6], 5000. The CFU/ml with Candida parapsilosis [7] and in the assay on Candida parapsilosis [8] was 5000 each time.

The values are drawn from ChEMBL document CHEMBL1142157, “Optimal antimicrobial catheter lock solution, using different combinations of minocycline, EDTA, and 25-percent ethanol, rapidly eradicates organisms embedded in biofilm” (2007).
